Active and inactive are the calls of the source. No cut-off for these calls is given here.
Key:
Mus musculus [1] = experiment: Neuroleptic activity in mouse assessed as suppression of conditioned avoidance behavior by measuring mean correct responses level at 10 mg/kg, ip administered 1 hr prior to electric shock challenge; format: functional; details: route intraperitoneal
In short: (§1)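 After 20 s a solenoid pushed each mouse back onto the grid, leaving 5 s to return and avoid the next shock. Trained mice reaching 90–100% correct avoidance (3–5 per group) received 10 mg/kg ip. Twenty trials were run before dosing and at intervals after. Percent correct avoidance per animal was averaged per group.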

Mus musculus [2] = experiment: Neuroleptic activity in mouse assessed as suppression of conditioned avoidance behavior by measuring mean correct responses level at 10 mg/kg, ip administered 2 hrs prior to electric shock challenge; format: functional; details: route intraperitoneal; in short: as §1
Mus musculus [3] = experiment: Neuroleptic activity in ip dosed ICR-DUB mouse assessed as survival administered 7 days prior to d-amphetamine challenge measured after 24 hrs; format: functional
Mus musculus [4] = experiment: Neuroleptic activity in mouse assessed as suppression of conditioned avoidance behavior by measuring mean correct responses level at 10 mg/kg, ip administered 4 hrs prior to electric shock challenge; format: functional; details: route intraperitoneal; in short: as §1
Mus musculus [5] = experiment: Neuroleptic activity in mouse assessed as suppression of conditioned avoidance behavior by measuring mean correct responses level at 10 mg/kg, ip administered 8 hrs prior to electric shock challenge; format: functional; details: route intraperitoneal; in short: as §1
Mus musculus [6] = experiment: Neuroleptic activity in mouse assessed as suppression of conditioned avoidance behavior by measuring mean correct responses level at 10 mg/kg, ip administered 1 day prior to electric shock challenge; format: functional; details: route intraperitoneal; in short: as §1
Mus musculus [7] = experiment: Neuroleptic activity in mouse assessed as suppression of conditioned avoidance behavior by measuring mean correct responses level at 10 mg/kg, ip administered immediately prior to electric shock challenge; format: functional; details: route intraperitoneal; in short: as §1
Mus musculus [8] = experiment: Neuroleptic activity in ip dosed ICR-DUB mouse assessed as survival administered 1 hr prior to d-amphetamine challenge measured after 24 hrs; format: functional
Mus musculus [9] = experiment: Neuroleptic activity in ip dosed ICR-DUB mouse assessed as survival administered 5 days prior to d-amphetamine challenge measured after 24 hrs; format: functional
Mus musculus [10] = experiment: Neuroleptic activity in ip dosed ICR-DUB mouse assessed as survival administered 3 days prior to d-amphetamine challenge measured after 24 hrs; format: functional
Mus musculus [11] = experiment: Neuroleptic activity in ip dosed ICR-DUB mouse assessed as survival administered 2 days prior to d-amphetamine challenge measured after 24 hrs; format: functional
Mus musculus [12] = experiment: Neuroleptic activity in mouse assessed as suppression of conditioned avoidance behavior by measuring mean correct responses level at 20 mg/kg, ip administered 7 days prior to electric shock challenge; format: functional, organism-based; set-up: dose 20 mg/kg
Mus musculus [13] = experiment: Neuroleptic activity in ip dosed ICR-DUB mouse assessed as survival administered 4 days prior to d-amphetamine challenge measured after 24 hrs; format: functional
Mus musculus [14] = experiment: Neuroleptic activity in ip dosed ICR-DUB mouse assessed as survival administered 16 hrs prior to d-amphetamine challenge measured after 24 hrs; format: functional
Mus musculus [15] = experiment: Neuroleptic activity in ip dosed ICR-DUB mouse assessed as survival administered 4 hrs prior to d-amphetamine challenge measured after 24 hrs; format: functional
Mus musculus [16] = experiment: Toxicity in ICR-DUB mouse assessed as depression at 60 mg/kg, ip measured for 5 days; format: organism-based; set-up: dose 60 mg/kg, route intraperitoneal; details: in vivo, 120 h
Mus musculus [17] = experiment: Neuroleptic activity in mouse assessed as suppression of conditioned avoidance behavior by measuring mean correct responses level at 10 mg/kg, ip administered 2 days prior to electric shock challenge; format: functional; details: route intraperitoneal; in short: as §1
Mus musculus [18] = experiment: Toxicity in ICR-DUB mouse assessed as grooming of coat at 60 mg/kg, ip; format: organism-based; set-up: dose 60 mg/kg, route intraperitoneal; details: in vivo
Mus musculus [19] = experiment: Toxicity in ICR-DUB mouse assessed as reduction in food intake at 60 mg/kg, ip; format: organism-based; set-up: dose 60 mg/kg, route intraperitoneal; details: in vivo
Mus musculus [20] = experiment: Toxicity in ICR-DUB mouse assessed as body weight loss at 50 mg/kg, ip; format: organism-based; set-up: dose 50 mg/kg, route intraperitoneal; details: in vivo
Mus musculus [21] = experiment: Toxicity in ICR-DUB mouse assessed as CNS depression at 50 mg/kg, ip measured for 24 hrs; format: organism-based; set-up: dose 50 mg/kg, route intraperitoneal; details: in vivo
Mus musculus [22] = experiment: Toxicity in ICR-DUB mouse assessed as grooming at 50 mg/kg, ip measured during first 24 hrs; format: organism-based; set-up: dose 50 mg/kg, route intraperitoneal; details: in vivo
Mus musculus [23] = experiment: Neuroleptic activity in mouse assessed as suppression of conditioned avoidance behavior by measuring mean correct responses level at 10 mg/kg, ip administered 3 days prior to electric shock challenge; format: functional; details: route intraperitoneal; in short: as §1
Mus musculus [24] = experiment: Toxicity in ICR-DUB mouse assessed as grooming at 50 mg/kg, ip; format: organism-based; set-up: dose 50 mg/kg, route intraperitoneal; details: in vivo
Mus musculus [25] = experiment: Neuroleptic activity in mouse assessed as suppression of conditioned avoidance behavior by measuring mean correct responses level at 10 mg/kg, ip administered 4 days prior to electric shock challenge; format: functional; details: route intraperitoneal; in short: as §1
Mus musculus [26] = experiment: Neuroleptic activity in ip dosed ICR-DUB mouse assessed as survival administered 6 days prior to d-amphetamine challenge measured after 24 hrs; format: functional
Mus musculus [27] = experiment: Toxicity in ICR-DUB mouse assessed as mild sedation at 50 mg/kg, ip measured for 6 days; format: organism-based; set-up: dose 50 mg/kg, route intraperitoneal; details: in vivo, 144 h

| Structure (SMILES) | Activity (Mus musculus [1]) | Activity (Mus musculus [2]) | ED50 (Mus musculus [3]) | Activity (Mus musculus [4]) | Activity (Mus musculus [5]) | Activity (Mus musculus [6]) | Activity (Mus musculus [7]) | ED50 (Mus musculus [8]) | ED50 (Mus musculus [9]) | ED50 (Mus musculus [10]) | ED50 (Mus musculus [11]) | ED50 (Mus musculus [13]) | ED50 (Mus musculus [14]) | ED50 (Mus musculus [15]) | Activity (Mus musculus [17]) | further results |
| --- | --- | --- | --- | --- | --- | --- | --- | --- | --- | --- | --- | --- | --- | --- | --- | --- |
| O=C(c1ccc(Cl)c(Cl)c1)C1CCN(CCCN2c3ccccc3Sc3ccc(Cl)cc32)CC1 | 97% | 97% | inactive | 92% | 95% | 93% | 97% | > 16 mg/kg |  |  |  |  |  |  |  |  |
| OC1(c2ccc(Cl)c(C(F)(F)F)c2)CCN(CCCC(c2ccc(F)cc2)c2ccc(F)cc2)CC1 [PENFLURIDOL] |  |  |  |  |  |  |  | 1.28 mg/kg | Active | 17 mg/kg | 3 mg/kg | 47.5 mg/kg | 1.52 mg/kg | 1.82 mg/kg |  | Activity (Mus musculus [12]): Active |
| O=C(O)/C=C/C(=O)O.O=C(c1ccc(F)cc1)C1CCN(CCCN2c3ccccc3Sc3ccc(Cl)cc32)CC1 | 80% | 38% | inactive | 32% | 40% | 57% | 96% | 0.17 mg/kg | > 60 mg/kg | 8.8 mg/kg | 4.6 mg/kg | 20.9 mg/kg | 0.72 mg/kg | 0.53 mg/kg | 95% | Activity (Mus musculus [16]): Toxic; Activity (Mus musculus [18]): Toxic; Activity (Mus musculus [19]): Toxic |
| CN(C)CCCN1c2ccccc2Sc2ccc(Cl)cc21 [CHLORPROMAZINE] | 42% | 28% |  | 37% | 72% | 88% | 96% | 0.28 mg/kg |  | Active | > 32 mg/kg |  | 3.65 mg/kg |  | 95% |  |
| O=C(O)/C=C/C(=O)O.O=C(c1ccc(F)cc1)C1CCN(CCCN2c3ccccc3Sc3ccc(C(F)(F)F)cc32)CC1 [DUOPERONE FUMARATE] | 98% | 88% | 45.5 mg/kg | 80% | 45% | 58% | 92% |  | 28.4 mg/kg | 15.2 mg/kg | 4.7 mg/kg | 27 mg/kg |  |  | 58% | Activity (Mus musculus [20]): Non-toxic; Activity (Mus musculus [21]): Toxic; Activity (Mus musculus [22]): Toxic; Activity (Mus musculus [23]): 58%; Activity (Mus musculus [24]): Non-toxic; Activity (Mus musculus [25]): 95%; ED50 (Mus musculus [26]): 26.5 mg/kg; Activity (Mus musculus [27]): Toxic |
| O.O=C(O)/C=C/C(=O)O.O=C(c1ccc(F)cc1)C1CCN(CCCN2c3ccccc3Sc3ccccc32)CC1 | 63% | 70% | inactive | 75% | 93% | 87% | 97% | 0.94 mg/kg |  | > 50 mg/kg | 12.1 mg/kg |  | 1.27 mg/kg | 0.35 mg/kg | 98% |  |
| O=C(CCCN1CCC(O)(c2ccc(Cl)cc2)CC1)c1ccc(F)cc1 [HALOPERIDOL] |  |  |  |  |  |  |  | 0.09 mg/kg |  | Active | 16 mg/kg |  | 0.58 mg/kg |  |  |  |
| CC(=O)c1ccc2c(c1)N(CCCN1CCC(C(=O)c3ccc(F)cc3)CC1)c1ccccc1S2.O.O=C(O)/C=C/C(=O)O | 73% | 61% | inactive | 43% | 55% | 55% | 95% |  | 60 mg/kg | 17.5 mg/kg | 22.5 mg/kg | > 64 mg/kg |  |  | 95% | Activity (Mus musculus [23]): 100% |
